Assay results as given in PubChem BioAssay AID504677 (The Scripps Research Institute Molecular Screening Center, 2011).
Active and inactive are the calls of the source.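 How the source made its calls: active means compounds with IC50 half-inhibiting concentration of 10 µM or lower; inactive means IC50 above 10 µM.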

test system: E. coli V3065 expressing H. pylori AddAB, T4 phage, OD growth; test: H. pylori AddAB complex inhibitors in E. coli, late-stage follow-up, absorbance, E. coli V3065, T4 phage, powder samples (AID 504677)
Summary of the method: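 Assay system: addAB+ E. coli strain V3065; timing: 60 min compound-cell pre-incubation, then 18 h phage exposure at 37 °C; replicates: each concentration tested in triplicate; signal: absorbance at 600 nm as bacterial growth measure; read-out basis: IC50 from sigmoidal fit of percent inhibition versus concentration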

Compound | IC50
NC(=O)c1ccsc1NC(=O)COC(=O)c1ccc([N+](=O)[O-])o1 | 5.83 µM
O=C(Nc1cccc(NC(=O)c2ccccc2Cl)c1)c1ccc([N+](=O)[O-])o1 | > 13.2 µM (inactive)
O=C(Nc1ccc(N2CCOCC2)cc1)c1ccc([N+](=O)[O-])o1 | 11.8 µM (inactive)
Cc1cccnc1NC(=O)c1ccc([N+](=O)[O-])o1 | 19.6 µM (inactive)
O=C(NCc1cccnc1)c1ccc([N+](=O)[O-])o1 | 18.9 µM (inactive)
CC(=O)Nc1ccc2nc(NC(=O)c3ccc([N+](=O)[O-])o3)sc2c1 | > 119 µM (inactive)
CCn1cc(C(=O)O)c(=O)c2cnc(N3CCN(C(=S)Nc4ccccc4C(F)(F)F)CC3)nc21 | 35.5 µM (inactive)
C=CCn1c(Sc2ncc([N+](=O)[O-])s2)n[nH]c1=O | 14.8 µM (inactive)
N#Cc1c(NC(=O)c2ccc([N+](=O)[O-])o2)sc2c1CCC2 | 17.8 µM (inactive)
O=C(OCC(=O)c1cccs1)c1ccc([N+](=O)[O-])o1 | 53.3 µM (inactive)
Cc1ccc2nc(/C(C#N)=C\c3ccc([N+](=O)[O-])o3)[nH]c2c1 | 9.42 µM
O=C(Nc1ncccn1)c1ccc([N+](=O)[O-])o1 | 7.54 µM
